A value given as a limit tells only on which side of the number the result lay.

This note sets out measurements from ChEMBL document CHEMBL1133751, “Design, synthesis, and biological evaluation of tricyclic nucleosides (dimensional probes) as analogues of certain antiviral polyhalogenated benzimidazole ribonucleosides” (J Med Chem, 2000).

One assay has as its system Human alphaherpesvirus 1. Put plainly: Antiviral activity against HSV-1 (herpes simplex virus), determined by ELISA in quadruplicate wells using BSC-1 cells. Format: functional, organism-based. The settings on record: Human alphaherpesvirus 1, BSC-1. Put shortly: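 KOS strain HSV-1 at 100 PFU/well added with selected drug concentrations in quadruplicate to 96-well dishes seeded with 10 000 BSC-1 cells/well and incubated overnight. Virus detected by ELISA. IC50 from linear regression of percent inhibition vs log concentration. Average of 2–3 separate experiments.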
(ELISA stands for enzyme-linked immunosorbent assay.)

Assay [1] deals with HFF. Description: Visual cytotoxicity against stationary human foreskin fibroblasts (HFF) cells at the time of HCMV plaque enumeration. The format is functional, cell-based. The essentials:
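Stationary HFF monolayers in the uninfected wells of the HCMV plaque assay inspected microscopically for cytotoxicity. Compounds in growth medium at 4–8 concentrations. IC50 from linear regression of percent inhibition against log concentration.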

The test system of assay [2] is HFF. Description: Antiviral activity against towne strain HCMV was determined by plaque reduction assay in duplicate wells using HFF cells. Format: functional, cell-based. The settings on record: Homo sapiens. The essentials:
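HFF monolayers in 24-well dishes infected with about 100 PFU Towne HCMV (plaque-purified isolate P0) per cm2. Compounds in growth medium added to duplicate wells at 4–8 concentrations. Plaques scored. IC50 from linear regression of percent inhibition against log drug concentration.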
In general terms: Plaque reduction counts the foci of infection that form in a cell layer.

A short description of assay [3]: Compound was tested for the inhibition of KB cell growth in quadruplicate wells. Format: functional, cell-based. The conditions noted are these: Homo sapiens. The essentials:
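KB cells grown through two population doublings with compound in quadruplicate wells. Growth quantified by crystal violet staining and spectrophotometric reading of eluted dye. IC50 from linear regression of percent inhibition against log concentration.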

Assay [4] has as its system HFF. Put plainly: Antiviral activity against towne strain HCMV was determined by yield reduction assay in duplicate wells using HFF cells. The format is functional. The settings on record: Homo sapiens. Put shortly:
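HFF cells plated in 96-well dishes and incubated overnight. Inoculated with Towne HCMV at MOI 0.5–1 PFU/cell, then drug added, in duplicate wells. Progeny virus yield measured. IC90 from the linear portion of log–log regression of yield versus drug concentration.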

In the case of `OC[C@H]1OC(n2c(NC3CC3)nc3nc4cc(Cl)c(Cl)cc4nc32)[C@H](O)[C@@H]1O` (stereo partly specified), the IC50 (commonly the point on the concentration scale where inhibition reaches its midpoint) in the assay with Human alphaherpesvirus 1 was over 100 µM; with HFF [1] it was over 100 µM; with HFF [2], 32 µM; in assay [3], 90 µM.

`OC[C@H]1OC(n2c(SCc3ccccc3)nc3cc4cc(Cl)c(Cl)cc4cc32)[C@H](O)[C@@H]1O` (stereo partly specified): the IC50 (in the assay with Human alphaherpesvirus 1; with HFF [1]; in the assay with HFF [2]; in assay [3]) was over 100 µM in each case.

On to `CC(C)Nc1nc2nc3cc(Cl)c(Cl)cc3cc2n1C1O[C@H](CO)[C@@H](O)[C@H]1O` (stereo partly specified), for which the IC50 with Human alphaherpesvirus 1 was over 100 µM; in the assay on HFF [1] it was 100 µM; with HFF [2], 32 µM; in assay [3] it was 90 µM.

As to `OC[C@H]1OC(n2cnc3nc4cc(Cl)c(Cl)cc4nc32)[C@H](O)[C@@H]1O` (stereo partly specified), the IC50 in the assay on Human alphaherpesvirus 1 is over 100 µM; with HFF [1], 45 µM; in the assay on HFF [2], 32 µM; in assay [3], over 100 µM.

On to `CC(C)Nc1nc2cc3cc(Cl)c(Cl)cc3nc2n1C1O[C@H](CO)[C@@H](O)[C@H]1O` (stereo partly specified), for which the IC50 is over 100 µM with Human alphaherpesvirus 1, 32 µM in the assay with HFF [1], 32 µM in the assay with HFF [2] and 90 µM in assay [3].

Consider `OC[C@H]1OC(n2c(Cl)nc3cc4cc(Cl)c(Cl)cc4nc32)[C@H](O)[C@@H]1O` (stereo partly specified), for which the IC50 in the assay with Human alphaherpesvirus 1 is 90 µM; in the assay on HFF [1], 18 µM; in the assay with HFF [2], 18 µM; in assay [3] it was 8 µM. Moreover, the IC90 (commonly the concentration at which the effect reaches the 90% level) in the assay on HFF [4] turned out to be 9.2 µM.

In the assay with HFF [4], `OC[C@H]1O[C@@H](n2c(Cl)nc3cc(Cl)c(Cl)cc32)[C@H](O)[C@@H]1O` displayed an IC90 of 1.4 µM. Also, the results for the IC50 (with HFF [2]; in assay [3]) were 2.9 µM and 210 µM, respectively.

Consider `Nc1nc2c(ncn2COC(CO)CO)c(=O)[nH]1` [GANCICLOVIR], for which the IC50 (in the assay with HFF [1]; in assay [3]) was over 100 µM in each case. This molecule also displayed an IC90 with HFF [4] of 1.6 µM.

Consider `OC[C@H]1OC(n2c(Cl)nc3cc4cc(Cl)c(Cl)cc4cc32)[C@H](O)[C@@H]1O` (stereo partly specified), for which the IC50 in the assay with Human alphaherpesvirus 1 came out at 26 µM; in the assay on HFF [1] it was 3.2 µM; with HFF [2], 2 µM; in assay [3], 19 µM. Further, the IC90 with HFF [4] came out at 2.3 µM.

Turning to `OC[C@H]1OC(n2cnc3cc4cc(Cl)c(Cl)cc4cc32)[C@H](O)[C@@H]1O` (stereo partly specified), the IC50 (with Human alphaherpesvirus 1; in the assay on HFF [1]; in the assay with HFF [2]; in assay [3]) was over 100 µM each time. In the assay with HFF [4], the IC90 stood at 17 µM.

In the case of `OC[C@H]1OC(n2c(SCc3ccccc3)nc3cc4cc(Cl)c(Cl)cc4nc32)[C@H](O)[C@@H]1O` (stereo partly specified), the IC50 in the assay on Human alphaherpesvirus 1 was over 100 µM; in the assay on HFF [1] it was over 10 µM; in the assay with HFF [2], over 10 µM; in assay [3], over 100 µM.

Consider `CC(C)Nc1nc2cc3cc(Cl)c(Cl)cc3cc2n1C1O[C@H](CO)[C@@H](O)[C@H]1O` (stereo partly specified), for which the IC50 is 80 µM in the assay on Human alphaherpesvirus 1, 32 µM with HFF [1], 32 µM in the assay with HFF [2] and 146 µM in assay [3].

Consider `CC(C)Nc1nc2nc3cc(Cl)c(Cl)cc3nc2n1C1O[C@H](CO)[C@@H](O)[C@H]1O` (stereo partly specified), for which the IC50 with Human alphaherpesvirus 1 turned out to be 100 µM; with HFF [1], 100 µM; in the assay with HFF [2] it was 32 µM; in assay [3], 70 µM.

Turning to `OC[C@H]1OC(n2c(SCc3ccccc3)nc3nc4cc(Cl)c(Cl)cc4cc32)[C@H](O)[C@@H]1O` (stereo partly specified), the IC50 in the assay on Human alphaherpesvirus 1 is over 100 µM; with HFF [1] it was 20 µM; in the assay with HFF [2], 4.2 µM; in assay [3], 40 µM.

In the case of `OC[C@H]1O[C@@H](n2cnc3cc(Cl)c(Cl)cc32)[C@H](O)[C@@H]1O` [DICHLORORIBOBENZIMIDAZOLE], the IC50 worked out at 30 µM with Human alphaherpesvirus 1, 42 µM with HFF [2] and 36 µM in assay [3]. In the assay on HFF [4], this molecule yielded an IC90 of 19 µM.

With `OC[C@H]1OC(n2c(NC3CC3)nc3cc4cc(Cl)c(Cl)cc4cc32)[C@H](O)[C@@H]1O` (stereo partly specified), the IC50 amounted to 80 µM in the assay with Human alphaherpesvirus 1, 32 µM with HFF [1], 32 µM in the assay on HFF [2] and 55 µM in assay [3].

For the molecule `OC[C@H]1OC(n2c(NC3CC3)nc3nc4cc(Cl)c(Cl)cc4cc32)[C@H](O)[C@@H]1O` (stereo partly specified), the IC50 (in the assay on Human alphaherpesvirus 1; in the assay on HFF [1]; with HFF [2]; in assay [3]) was over 100 µM throughout.

For the molecule `OC[C@H]1OC(n2c(Cl)nc3nc4cc(Cl)c(Cl)cc4cc32)[C@H](O)[C@@H]1O` (stereo partly specified), the IC50 in the assay on Human alphaherpesvirus 1 was 70 µM; in the assay with HFF [1] it was 21 µM; in the assay with HFF [2], 2 µM; in assay [3], 11 µM. The molecule further showed an IC90 in the assay on HFF [4] of 45 µM.

On to `OC[C@H]1OC(n2c(SCc3ccccc3)nc3nc4cc(Cl)c(Cl)cc4nc32)[C@H](O)[C@@H]1O` (stereo partly specified), for which the IC50 is 30 µM with Human alphaherpesvirus 1, 20 µM with HFF [1], 4.2 µM in the assay with HFF [2] and 20 µM in assay [3].

Turning to `OC[C@H]1OC(n2cnc3nc4cc(Cl)c(Cl)cc4cc32)[C@H](O)[C@@H]1O` (stereo partly specified), the IC50 was over 100 µM in the assay with Human alphaherpesvirus 1, over 100 µM in the assay on HFF [1], over 100 µM in the assay with HFF [2] and 85 µM in assay [3]. Also, the IC90 with HFF [4] worked out at 85 µM.

Take `OC[C@H]1OC(n2cnc3cc4cc(Cl)c(Cl)cc4nc32)[C@H](O)[C@@H]1O` (stereo partly specified): the IC50 in the assay on Human alphaherpesvirus 1 is over 100 µM; in the assay on HFF [1] it was over 10 µM; in the assay on HFF [2] it was over 10 µM; in assay [3], over 100 µM.

As to `OC[C@H]1OC(n2c(NC3CC3)nc3cc4cc(Cl)c(Cl)cc4nc32)[C@H](O)[C@@H]1O` (stereo partly specified), the IC50 is over 100 µM with Human alphaherpesvirus 1, over 100 µM with HFF [1], over 100 µM in the assay on HFF [2] and 100 µM in assay [3].
